# Experimental data taken from ChEMBL document CHEMBL1124709, “Synthesis and antiviral activity of 3'-heterocyclic substituted 3'-deoxythymidines” (1990).
# Legend:
# Type in all cases: functional
# MT4 [1] = test: Cytotoxic dose required to reduce the viability of normal uninfected MT-4 cells by 50%; conditions: Homo sapiens, read-out: CD50 (the source's name)
# MT4 [2] = test: Effective dose of compound required to achieve 50% protection of MT-4 cells against the cytopathic effect of HIV; conditions: Homo sapiens, read-out: ED50 (the source's name)
# Summary of the method: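 HIV-1 strain HTLV-III_B in human MT-4 cells; the read-out is inhibition of virus-induced cytopathic effect. ED50 is the dose giving 50% protection of the cells.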
# C3H/3T3 [3] = test: Minimum cytotoxic concentration required to inhibit MSV-induced transformation of C3H/3T3 cells; conditions: Mus musculus
# Summary of the method: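 Murine embryo fibroblast C3H/3T3 cells examined under the microscope. The value is the minimum concentration at which an alteration of normal cell morphology was seen.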
# C3H/3T3 [4] = test: Inhibitory effect on MSV-induced transformation of C3H/3T3 cells; conditions: Mus musculus, read-out: ED50 (the source's name)
# Summary of the method: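 Murine embryo fibroblast C3H/3T3 cells infected with Moloney murine sarcoma virus; the read-out is inhibition of virus-induced cell transformation.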
SMILES,CC50 (MT4 [1]) [µM],EC50 (MT4 [2]) [µM],MCC (C3H/3T3 [3]) [µM],EC50 (C3H/3T3 [4]) [µM]
Cc1cn([C@@H]2O[C@H](CO)[C@H](n3cncn3)C2O)c(=O)[nH]c1=O (stereo partly drawn),> 500,> 500,> 100,> 100
Cc1cn([C@@H]2O[C@H](CO)[C@H](n3cccn3)C2O)c(=O)[nH]c1=O (stereo partly drawn),> 100,> 100,> 100,> 100
Cc1cn([C@H]2C[C@@H](NC=O)[C@@H](CO)O2)c(=O)[nH]c1=O,66,> 100,> 100,> 100
Cc1cn([C@@H]2O[C@H](CO)[C@H](n3ccnc3)C2O)c(=O)[nH]c1=O (stereo partly drawn),> 500,> 500,> 100,> 100
Cc1cn([C@H]2C[C@@H](n3cncn3)[C@@H](CO)O2)c(=O)[nH]c1=O,> 500,> 500,> 100,> 100
Cc1cn([C@H]2C[C@@H](n3cccc3)[C@@H](CO)O2)c(=O)[nH]c1=O,> 500,201,> 100,91
Cc1cn([C@H]2C[C@@H](n3ccnn3)[C@@H](CO)O2)c(=O)[nH]c1=O,> 500,> 500,> 100,> 100
Cc1cn([C@@H]2O[C@H](CO)C[C@H]2n2cncn2)c(=O)[nH]c1=O,> 500,> 500,> 100,> 100
Cc1cn([C@H]2C[C@@H](n3cnnc3)[C@@H](CO)O2)c(=O)[nH]c1=O,4.8,> 5,> 100,> 100
Cc1cn([C@H]2C[C@@H](n3ccnc3)[C@@H](CO)O2)c(=O)[nH]c1=O,> 500,> 500,> 100,> 100
Cc1cn([C@H]2C[C@@H](n3cccn3)[C@@H](CO)O2)c(=O)[nH]c1=O,> 500,> 500,> 100,> 100
Cc1cn([C@@H]2O[C@H](CO)[C@@H](O)C2n2cncn2)c(=O)[nH]c1=O (stereo partly drawn),> 500,> 500,> 100,> 100
